Activity calls are given as the source filed them. No cut-off for these calls is given here.
Columns and labels:
[1] = system: Influenza A virus (A/Puerto Rico/8/1934(H1N1)); test: Inhibition of RNA polymerase in Influenza A virus (A/PR/8/34(H1N1)) infected in human 293T cells harboring pPol1-Fluc at 10 uM after 24 hrs by luciferase reporter gene assay; type: cell-based
Outline: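 293T cells transfected with 50 ng pPolI-Fluc reporter. After 5 h, infected with PR8 at different titres for 1 h. Then given DMEM/10% FBS with 10 μM compound or 0.1% DMSO; luciferase measured in lysates after 24 h.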

Influenza A virus = test: Antiviral activity against Influenza A virus (A/PR/8/34(H1N1)) harboring neuraminidase H274Y mutant infected in MDCK cells assessed as reduction in virus-induced cytopathic effect by MTT assay; type: functional, organism-based, A/Puerto Rico/8/1934(H1N1)
Outline: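 MTT-based cytopathic-effect reduction assay in MDCK cells. Run in triplicate; IC50 reported as mean ± SD.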

`CC/C=C1/C=CC(=O)[C@@H](O)[C@]12C(=O)N(OC)[C@@](C)(OC)[C@@H]2O` was tested, and the inhibition [1] was “Active” and the IC50 (Influenza A virus) was 1200 nM.

Source: ChEMBL document CHEMBL4382263, “Spirostaphylotrichin X from a Marine-Derived Fungus as an Anti-influenza Agent Targeting RNA Polymerase PB2” (J Nat Prod, 2018)
